Screening results: PubChem BioAssay, ICCB-Longwood Screening Facility, Harvard Medical School
Many of the other results were omitted from the sample, so hits are more common in it than they were.
Ab BasE inh – inhibitors of Acinetobacter baumannii siderophore enzyme BasE; inhibition, % (no concentration beside the values); purified BasE, fluorescence polarization binding displacement; 0.1% of 84,000 active; in the data active = inhibition above about 25%, passing the limit was not always enough;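 also: 0% = negative plate control signal and 100% = positive plate control signal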
KSHV LANA nucl – LANA-nucleosome interaction inhibition; FITC-LANA1-23 / chicken nucleosome fluorescence polarization; hits give low values; z-score (no concentration beside the values); 0.3% of 51,000 active;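 active = both repeat wells score below -2 in polarization z-score versus plate sample wells, excluding overly bright wells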
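test system = FITC-LANA peptide and chicken nucleosomes | amount = 240 nM purified chicken nucleosomes (480 nM peptide binding sites), final | reagent = 50 nM FITC-LANA1-23 probe | medium = TEN-BT buffer, pH 7.5 | doses = single compound addition by pin transfer, 100 nL per well | timing = 10–45 min, room temperature | detection = fluorescence polarization | repeats = duplicate plates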
* = called active by the depositor; x = no result shown.

SMILES	Ab BasE inh	KSHV LANA nucl
CC1(NC(=O)CCN2c3ccccc3Sc3ccccc32)CCS(=O)(=O)C1 (stereo not given)	1.4	x
Cc1csc(C(C#N)C(=O)CSc2nc3ccccc3n2-c2ccccc2)n1 (stereo not given)	35.1*	x
O=C(CN1C(=O)c2ccccc2S1(=O)=O)NC1=NN(c2ccccc2)C(=O)C1	2.8	-0.645
O=C(Cc1ccccc1)NCCc1nc2ccccc2[nH]1	-0.7	-0.363
COc1ccc(CNC2CCCC2)cc1	-2.5	0.513
C=CCn1c(=O)[nH]c2nc3cc(NC(=O)CC)ccc3nc2c1=O	18.8	-1.47
CN(C)C(=O)c1ccccc1NC(=O)Nc1ccccc1	-1.4	-0.134
Cc1cc(C)nc(Nc2n[nH]c(-c3cccnc3)n2)n1	26.5*	-0.464
CC(=O)Nc1ccc(S(=O)(=O)NC2CC(=O)N(c3ccc(F)cc3)C2)cc1 (stereo not given)	0.8	-0.097
CC1CC(C)CN(C(=O)CSc2nc3cc4c(cc3c(=O)n2CCC2=CCCCC2)OCO4)C1 (stereo not given)	0.7	-1.09
NC(=O)CNC(=O)c1ccc(Oc2ccccc2)cc1	-1.1	x
COc1ccc(-c2csc(-n3[nH]c(C)c(C(c4ccc(Cl)cc4)C(C#N)C(N)=O)c3=O)n2)cc1 (stereo not given)	34.9*	-0.008
Cc1cc2c(n1-c1ccc(C(=O)O)cc1)CCCC2	30.5*	0.837
CCOc1ccccc1/C=N\N1CCN(c2ccccc2)CC1	3.3	0.302
COc1cccc(NC(=O)C=C(C)C)c1	-1.0	-0.59
Cn1nc(C(=O)Nc2ccc(Cl)cc2)ccc1=O	1.1	x
Cc1cc2c(n1-c1ccc(C(=O)NCCc3cccs3)cc1)CCCC2	0.6	-0.0965
Nc1ccc(N2CCOCC2)c(N)c1	36.8*	2.52
O=C(CCc1c[nH]c2ccccc12)OCc1nnc(-c2ccccc2)o1	2.3	-2.13*
O=C(NCCCO)Nc1ccc2nc(-c3ccco3)c(-c3ccco3)nc2c1	23.5	-3.03*
CCCC1C2CN(Cc3ccccc3)CC=C2C(C#N)=C(N)C1(C#N)C#N (stereo not given)	23.3	-4.55*
Cn1c(-c2oc3nc(-c4ccccc4)cc(-c4ccco4)c3c2N)n[nH]c1=S	2.6	-2.32*
O=C(O)CCCn1c(=O)c2cc3c(=O)n(CCCC(=O)O)c(=O)c3cc2c1=O	-0.7	0.693
O=C(OCCN1C(=O)c2ccccc2C1=O)c1ccccn1	4.5	x
O=C(O)CC1S/C(=N/N=C/c2ccccc2)NC1=O (stereo not given)	-0.2	0.673
SMILES	Ab BasE inh	KSHV LANA nucl
O=C(O)COc1c(I)cc(Cl)c2cccnc12	-0.4	x
O=C(Nn1cnc2c(cnn2-c2ccccc2)c1=O)c1ccccc1	0.1	-2.08*
CCn1c2ccccc2c2cc(C#N)ccc21	2.6	-0.048
CCOC(=O)N1CCN(C(=O)CC2c3ccccc3Oc3ccccc32)CC1	1.2	-1.05
Nc1cccnc1Nc1ccccc1	23.8	-3.06*
COc1ccc(N/N=C(\C#N)C(=O)Nc2ccccc2C(=O)O)cc1Cl	79.6*	x
CCN(Cc1nc2ccccc2c(=O)[nH]1)C(=O)Nc1ccc(Cl)cc1	7.0	x
O=C1CN(c2ccccc2F)C(=O)CN1/N=C/c1cccs1	1.4	-0.297
Cc1nn(C)c2c(=O)c(=O)c2n(C)[nH]1	5.0	-3.57*
O=C(Nc1cc(Cl)ccc1O)c1nc2ncccn2n1	4.2	-0.4
Cn1nc(-c2ccccc2)ccc1=O	3.0	-0.683
N#Cc1ccccc1CNCc1cccs1	-0.1	-2.13*
CN1CCN(C(=O)c2ccc3c(c2)S(=O)(=O)c2ccccc2C3=O)CC1	0.5	x
COc1ccc(C2CC(=O)N3C(=C2C#N)SCC3(O)c2ccccc2)cc1 (stereo not given)	-5.6	2.24
O=C1c2ccc(C34CC5CC(CC(C5)C3)C4)cc2C(=O)N1CCN1CCOCC1	-1.7	-0.103
O=C(Nc1ccccc1)c1cccnc1	11.5	x
O=C(N/N=C1/CCS(=O)(=O)c2ccc(F)cc21)c1ccccn1	-0.6	x
NC(c1ccccc1)c1ccccc1	-1.8	x
O=C(Nc1ccc(OC(F)(F)F)cc1)N1CCN(C(c2ccccc2)c2ccccc2)CC1	-2.5	x
CCOC(=O)/C(C#N)=C\c1cc2ccc(OC)cc2[nH]c1=O	13.6	-4.54*
CC[C@@]1(O)C[C@H](O[C@H]2C[C@H](N(C)C)[C@H](O[C@H]3C[C@H](O)[C@H](O[C@H]4CCC(=O)[C@H](C)O4)[C@H](C)O3)[C@H](C)O2)c2c(cc3c(c2O)C(=O)c2c(O)cccc2C3=O)[C@H]1C(=O)OC	x	0.192
Cn1nccc1C(N)c1ccccc1 (stereo not given)	25.5*	-0.528
COc1ccc(OCC(=O)N2CCN(S(C)(=O)=O)CC2)cc1	-1.2	1.2
CC(C)(C)N/N=C/c1ccc(O)c(O)c1O	4.6	x
CC(C)CC1C2CN(Cc3ccccc3)CC=C2C(C#N)=C(N)C1(C#N)C#N (stereo not given)	15.5	-1.5
SMILES	Ab BasE inh	KSHV LANA nucl
CC(C(=O)NCc1ccc2c(c1)OCO2)n1ncc(Cl)c(Cl)c1=O (stereo not given)	0.4	x
N#Cc1ccsc1/N=C/c1ccccc1	x	-0.415
O=C(O)CCCOc1ccccc1F	0.5	-0.608
COc1cc(/C=C/C(=O)OCC(=O)Nc2cccc(F)c2)ccc1O	1.2	x
Clc1ccc(OCCCc2nc(-c3cccnc3)n[nH]2)c(Cl)c1	46.3*	x
COc1ccc(C2C(C(N)=O)C(=O)NC(O)(c3ccccc3)C2C#N)cc1 (stereo not given)	1.9	-2.34*
CN1CC=C2C(C#N)=C(N)C(C#N)(C#N)C(CCc3ccccc3)C2C1 (stereo not given)	22.0	-2.87*
Cc1csc(C(C#N)C(=O)CSc2cc(C)c3ccccc3n2)n1 (stereo not given)	2.4	x
CCNC(=S)N1CCN(S(=O)(=O)c2ccc(C)cc2)CC1	-2.8	x
O=C1c2ccccc2C(=O)N1Cc1cc(=O)n2ccsc2n1	1.9	x
O=C(/C=C/c1ccccc1)Nn1cnc2c(cnn2-c2ccccc2)c1=O	1.4	-1.15
Cc1ccc2c(c1)c1c(n2C)C(C#N)CCC1 (stereo not given)	2.2	-0.556
CCNC(=S)N1CCN(S(=O)(=O)c2ccc(Cl)cc2)CC1	3.5	-2.15*
COc1ccc(/C=C2\SC(=O)N(CCNC(=O)c3cc(S(=O)(=O)N(C)C)ccc3N3CCCC3)C2=O)cc1	0.4	x
COc1ccc(NC(=O)N2c3ccccc3Sc3ccccc32)cc1	1.0	x
NC(=O)Nc1ccc(C(=O)OCc2cc(=O)n3cc(Br)ccc3n2)cc1	-0.5	x
